M5 PAM = CHRM5 positive allosteric modulation. P08912. CHO-K1 hM5, Fluo-8 calcium, ACh EC20 PAM; 0% = ACh EC20, 100% = ACh EC100. activation, % at 3 µM. actives 0.3% (n = 360,000). AID 624038;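 active means activation above the run cutoff, the mean activation of all test compounds plus 3 SD, cut at about 18% in these data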
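Assay system: CHO-K1 hM5 cells / Incubation: Fluo-8 loading 80 min at 37 °C plus 30 min room temperature / Technique: Fluo-8 calcium dye fluorescence, kinetic read / Repeats: single replicate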
M4 antag = blocks acetylcholine activation of human M4 receptor. AID 624125. CHO-hM4 cells, ACh EC80, Fluo-8 calcium fluorescence. P08173. actives 0.73% (n = 360,000). inhibition, % at 3 µM;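 active means inhibition above its plate's cutoff, the mean inhibition of sample wells plus 3 SD, cut at about 27% in these data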
Target sequence (P08173 whole entry, looked up): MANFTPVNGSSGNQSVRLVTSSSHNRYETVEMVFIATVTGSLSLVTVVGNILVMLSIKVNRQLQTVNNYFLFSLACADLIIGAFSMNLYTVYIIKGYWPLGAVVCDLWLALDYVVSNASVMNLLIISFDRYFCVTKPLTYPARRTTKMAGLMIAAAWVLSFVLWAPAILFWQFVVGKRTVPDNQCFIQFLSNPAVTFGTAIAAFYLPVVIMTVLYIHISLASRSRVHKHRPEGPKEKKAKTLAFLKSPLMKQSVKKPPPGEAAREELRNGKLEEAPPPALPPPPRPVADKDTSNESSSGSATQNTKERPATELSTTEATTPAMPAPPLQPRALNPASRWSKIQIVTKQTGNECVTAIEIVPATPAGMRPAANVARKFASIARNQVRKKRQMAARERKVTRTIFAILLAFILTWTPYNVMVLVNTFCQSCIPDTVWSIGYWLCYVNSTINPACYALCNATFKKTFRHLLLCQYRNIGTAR
CHRM4 agonist = agonists of human muscarinic M4 receptor (CHRM4); P08173; CHO-K1 hM4/Gqi5, Fluo-8 calcium fluorescence; vehicle 0%, full acetylcholine response 100%; activation, % at 3 µM; actives 0.14% (n = 360,000); AID 624127;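 active means activation above the run mean over all test wells plus 3 SD, cut at about 32% in these data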;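 further: peak over basal fluorescence ratio per well then scaled between controls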
M4 PAM = positive allosteric modulators of human muscarinic M4 receptor; P08173; CHO-K1 hM4/Gqi5, Fluo-8 calcium fluorescence, ACh EC20; 0% = ACh EC20, 100% = maximal ACh; activation, % at 3 µM; actives 0.4% (n = 360,000); AID 624126;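 active means activation above its plate's cutoff, the mean activation of sample wells plus 3 SD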
CHRM5 antagonist = blocks acetylcholine activation of human M5 receptor; P08912; CHO-hM5 cells, Fluo-8 calcium fluorescence, ACh EC80; inhibition, % at 3 µM; AID 624040; actives 0.59% (n = 360,000);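 active means inhibition above a per-plate cutoff, the mean of that plate's test compounds plus 3 SD, cut at about 27% in these data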
M5 ag = agonists of human muscarinic M5 receptor (CHRM5); activation, % at 3 µM; P08912; actives 0.19% (n = 360,000); CHO-K1 hM5 cells, Fluo-8 calcium fluorescence; 0% DMSO wells, 100% maximal acetylcholine response;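 active means activation above the run's mean over test compounds plus 3 SD, cut at about 23% in these data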;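 further: signal is peak over basal fluorescence ratio across the kinetic read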
A number is an active result; n = inactive. Most compounds without a hit are left out; they make up all but 1.8% or so of the library.

SMILES | M5 PAM | M4 antag | CHRM4 agonist | M4 PAM | CHRM5 antagonist | M5 ag
COc1cccc(C(=O)NC2CC3CCCC(C2)N3S(=O)(=O)c2ccccc2)c1 (centres undefined) | n | n | n | n | n | n
COc1ccc(Cl)cc1-c1cc(C(=O)NCc2cccc(C(F)(F)F)c2)[nH]n1 | n | n | n | n | n | n
COc1ccc(CN2C[C@@H](CO)O[C@@H](n3cnc4c(N5CCCC5)ncnc43)C2)cc1 | n | n | n | 17 | n | n
CN(C)CCN(C(=O)c1ccc(C(=O)c2ccccc2)cc1)c1nc2cc3c(cc2s1)OCCO3 | n | n | n | n | n | n
Cc1ccc2c(c1)c1c(c(=O)n(-c3ccccc3C)c(=O)n1CC(=O)NCC1CCCO1)n2C (centres undefined) | n | n | n | n | n | n
COC(=O)c1ccc(C)c(NC(=O)c2ccc(CN3CCc4ccccc4C3)cc2)c1 | n | n | n | n | n | n
C1=CC2CC1CC2CN1CCN(c2ccccc2)CC1 (centres undefined) | n | n | n | n | n | n
CC(=O)OCCCNc1cc(Sc2ccc(Cl)cc2)c2nonc2c1[N+](=O)[O-] | n | n | n | 22 | n | n
O=C1CC(=Nc2ccc([N+](=O)[O-])cc2)NN1c1c(Cl)cc(Cl)cc1Cl | n | n | n | n | n | n
COc1ccccc1C(=O)N1CCN(C(=O)[C@H]2O[C@@H](n3ccc(=O)[nH]c3=O)[C@H](O)[C@@H]2O)CC1 | n | n | n | 20.8 | n | n
CC1=NN(c2ccccc2)C(=O)/C1=C\C=C1/N(C)c2ccccc2C1(C)C | n | n | n | n | n | 36
O=C(C(=O)N1CCN(c2ccccc2)CC1)c1cccc(Br)c1 | n | 30 | n | n | n | n
Cc1ccc(C(=O)NNC(=S)NC(=O)c2ccccc2)cc1 | n | 27.9 | 129.8 | n | 30.2 | 66.5
CCCC(=O)OCCNc1cc(Sc2nccn2C)c2nonc2c1[N+](=O)[O-] | n | 36.5 | n | n | n | n
CC(=O)[C@H]1CC[C@H]2[C@@H]3C=CC4=CC(=O)CC[C@@]4(C)[C@@H]3CC[C@]12C | n | n | n | n | n | n
Cc1ccc(CN2CCNC(=O)C2CC(=O)NC2CCCCCC2)cc1 (centres undefined) | n | n | n | n | n | n
Nc1ccc(-c2nc3ccc(N)cc3[nH]2)cc1 | n | n | n | n | n | n
COc1cc(/C=N/NC(=O)C2=NNC(=O)C2C)ccc1O (centres undefined) | n | n | n | n | n | n
OCC1OC(n2cnc3ccccc32)CC1O (centres undefined) | n | n | n | n | n | n
Cc1ccc(S(=O)(=O)NCCNC(=O)c2ccc(C)nc2)cc1 | n | n | n | n | n | n
Cc1cccc(NS(=O)(=O)c2c(C(=O)N3CCOCC3)c(C)n(C)c2C)c1C | n | n | n | n | n | n
COc1ccc2[nH]c(=O)c(CNC3CCCCC3)cc2c1 | 23.4 | n | n | 22.9 | n | n
COc1ccc(N(CC(=O)NCc2ccc(F)cc2)S(=O)(=O)c2c(C)n[nH]c2C)cc1 | n | n | n | n | n | n
CN(C)CCCN1c2ccc(O)cc2Sc2ccc(Cl)cc21 | n | 44.4 | n | n | 55.8 | n
CCOc1ccc(CCNC(=O)Cn2ccc3ccccc3c2=O)cc1OCC | 20.2 | n | n | n | n | n
SMILES | M5 PAM | M4 antag | CHRM4 agonist | M4 PAM | CHRM5 antagonist | M5 ag
Nc1cccc([N+](=O)[O-])c1 | n | n | n | n | n | n
O=C1CCCc2c1nc(-c1ccc(F)cc1)n2O | 20 | n | n | n | n | n
O=S(=O)(Nc1nc(SCc2ccc(Cl)cc2)n[nH]1)c1ccc(F)cc1 | 22.1 | n | n | n | n | n
COc1ccc(N2C(=O)CSC23C(=O)N2CCCc4cccc3c42)cc1 (centres undefined) | n | 75.5 | n | n | 52.2 | n
Cc1cc(C(=O)CSc2nc3ccc(Cl)cc3[nH]2)c(C)n1C | n | n | n | n | n | n
CCCCN1CCC(CN2C(=S)NC[C@@H]2CC(C)C)CC1 | n | n | n | n | n | n
O=C(c1ccc(CNS(=O)(=O)c2cccc(Cl)c2)cc1)N1CCCCC1 | n | n | n | n | n | n
CN(C)CCn1c2c(c(SCC(=O)Nc3ccccc3)nc1=O)CCCC2 | n | n | n | n | n | n
O=C(NC(Cc1ccccc1)C(=O)N1CCN(c2ccc(F)cc2)CC1)c1ccccc1 (centres undefined) | n | n | n | n | n | n
O=C(c1c(F)cccc1F)N(Cc1ccccn1)C1CC1 | n | n | n | 18.1 | n | n
COc1ccc(-c2nc3ccccc3nc2-c2ccc(OC)c(OC)c2)cc1OC | n | n | n | n | 38.6 | n
COC(=O)C1=C(N)Oc2cc(C)[nH]c(=O)c2C1c1ccncc1 (centres undefined) | 20 | n | n | n | n | n
Clc1cccc(Oc2cnc3ccccc3n2)c1 | n | n | n | 30.0 | n | n
CCCCCOc1ccc(Br)cc1CSC(=N)N | n | n | n | n | 31.9 | n
CCOc1ccc(C2C(C#N)=C(N)SC(N)=C2C#N)cc1OCC | n | n | n | n | n | n
CC(C)CC(=O)Nc1ccc(C(=O)COC(=O)C2CC(=O)N(Cc3ccccc3)C2)cc1 (centres undefined) | n | n | n | n | n | n
Cc1ccc(C2=NNC(C(O)C(O)C(O)CO)S2)cc1 (centres undefined) | 30 | n | n | n | n | n
CNc1cc(-c2cccc(N(C)C)c2)ncn1 | n | n | n | n | n | n
COc1ccc(NC(=O)C(Cl)=C(Cl)Cl)cn1 | n | n | n | n | n | n
O=C(CN1CCOCCOCCOCC1)Nc1ccccc1 | n | n | n | n | n | n
CCCCC(=O)N1CCN(c2nc3ccc(Br)cc3s2)CC1 | n | n | n | 19.4 | n | n
COc1ccc(NC(=O)COC(=O)C2CCCCC2)c([N+](=O)[O-])c1 | n | n | n | n | n | n
Cc1c(S(=O)(=O)N(C)C2CCCCC2)c(=O)n(C)c(=O)n1C | n | n | n | n | n | n
Cc1cccc(C)c1NC(=O)CN(C)C(=O)c1ccc(OCc2ccccc2)cc1 | n | n | n | 15.6 | n | n

Screening results: PubChem BioAssay, The Scripps Research Institute Molecular Screening Center
